Measured values published in ChEMBL document CHEMBL3044892, “Primary study on mode of action for macrocyclic fungicide candidates (7B3, D1) against Rhizoctonia solani Kuhn” (J Agric Food Chem, 2010).
Converted amounts (≈) assume the structure as drawn. The source made the active and inactive calls. No cut-off for these calls is given here.

Legend:
[1] = system: Colletotrichum orbiculare; experiment: Fungicidal activity against Colletotrichum orbiculare assessed as inhibition rate; assay type: functional
[2] = system: Rhizoctonia solani; experiment: Fungicidal activity against Rhizoctonia solani assessed as mycelia rough surface and formed irregular ramification or abnormal configuration at 50 ug/mL by scanning electron micrography; assay type: functional, organism-based
Summary of the method: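 Hyphal tips (5 mm) cut from margins of R. solani colonies grown 3 days on PDA containing 0 or 50 μg mL-1 compound; glutaraldehyde (4%, 4 C) and osmium tetroxide fixation, graded acetone dehydration, critical-point drying, gold coating; imaged by SEM at 18-20 kV accelerating voltage.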

[3] = system: Rhizoctonia solani; experiment: Fungicidal activity against Rhizoctonia solani assessed as disappearance of septal pore caps at 50 ug/mL by Transmission electron micrography; assay type: functional, organism-based
Summary of the method: (§1)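 R. solani grown 3 days on PDA with 0 or 50 μg mL-1 test compound; 5 mm hyphal tips from colony margin fixed in 4% glutaraldehyde at 4 C, then 1% osmium tetroxide, acetone-dehydrated, Epon-embedded; thin sections double-stained with uranyl acetate and lead citrate, examined by TEM versus untreated control.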

[4] = system: Fulvia fulva; experiment: Fungicidal activity against Passalora fulva Cooke Ciferri assessed as inhibition rate; assay type: functional
[5] = system: Alternaria kikuchiana; experiment: Fungicidal activity against Alternaria kikuchiana Tanaka assessed as inhibition rate; assay type: functional
[6] = system: Rhizoctonia solani; experiment: Fungicidal activity against Rhizoctonia solani assessed as inhibition rate; assay type: functional
[7] = system: Rhizoctonia solani; experiment: Fungicidal activity against Rhizoctonia solani assessed as thicker hyphae and abnormally thickened walls of the septa at 50 ug/mL by Transmission electron micrography; assay type: functional, organism-based; summary of the method: as §1
[8] = system: Rhizoctonia solani; experiment: Fungicidal activity against Rhizoctonia solani assessed as inhibition of intact mycelia respiration at 100 ug/mL by […]; assay type: functional
Summary of the method: (§2)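 Intact R. solani mycelia from 5-day PD shake culture (25 C, 150 rpm), washed, resuspended at 50 mg fresh weight mL-1 in 0.1 M phosphate buffer pH 7.2 with 2% glucose; treated with 10 or 100 μg mL-1; O2 uptake by oxygraph at 25 C before and after addition; inhibition = (R0-R1)/R0 × 100; n = 3.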

[9] = system: Rhizoctonia solani; experiment: Fungicidal activity against Rhizoctonia solani assessed as reduction in mycelia growth at 50 ug/mL; assay type: functional, organism-based
[10] = system: Rhizoctonia solani; experiment: Fungicidal activity against Rhizoctonia solani assessed as inhibition of intact mycelia respiration at 10 ug/mL by […]; assay type: functional; summary of the method: as §2
[11] = system: Rhizoctonia solani; experiment: Fungicidal activity against Rhizoctonia solani assessed as disorganized organelles and decreased in the hyphae cytoplasm at 50 ug/mL by Transmission electron micrography; assay type: functional, organism-based; summary of the method: as §1
[12] = system: Verticillium dahliae; experiment: Fungicidal activity against Verticillium dahliae assessed as inhibition rate; assay type: functional
[13] = system: Sclerotinia sclerotiorum; experiment: Fungicidal activity against Sclerotinia sclerotiorum assessed as inhibition rate; assay type: functional
[14] = system: Phyllosticta; experiment: Fungicidal activity against Phyllospicpa physaleos Sacc., by mycelium growth rate test; assay type: functional, organism-based
[15] = system: Botrytis cinerea; experiment: Fungicidal activity against Botryotinia fuckeliana by mycelium growth rate test; assay type: functional, organism-based
[16] = system: Rhizoctonia solani; experiment: Fungicidal activity against Rhizoctonia solani assessed as prevention in cotton at 140 g/ha by field efficacy trail; assay type: functional
[17] = system: Alternaria kikuchiana; experiment: Fungicidal activity against Alternaria kikuchiana by mycelium growth rate test; assay type: functional, organism-based
[18] = system: Rhizoctonia solani; experiment: Fungicidal activity against Rhizoctonia solani by mycelium growth rate test; assay type: functional, organism-based
[19] = system: Rhizoctonia solani; experiment: Fungicidal activity against Rhizoctonia solani assessed as induction of electrolyte leakage from hyphae at 50 ug/mL by cell membrane permeability assay; assay type: functional, organism-based

SMILES | inhibition [2] | Activity [7] | inhibition at 100 µg/mL [8] [%] | inhibition [9] | inhibition at 10 µg/mL [10] [%] | inhibition [11] | further results
F[B-](F)(F)F.O=C1CCCCCCCCCCC[NH2+]CCO1 | Active | Active | 3 | Active | 1.67 | Active | inhibition (INH) [1]: 73.2%; Activity [3]: Active; inhibition (INH) [4]: 89.3%; inhibition (INH) [5]: 85.7%; inhibition (INH) [6]: 96%; inhibition (INH) [12]: 86.9%; inhibition (INH) [13]: 85.7%
CCCO/N=C1\CCCCCCCCCCC(=O)NCCC1 | Active | Active | 12.1 | Active | 3.39 | Active | EC50 [14]: 1.9 µg/mL (≈ 6.12 µM); EC50 [15]: 8.6 µg/mL (≈ 27.7 µM); Activity [16]: 64%; EC50 [17]: 1.2 µg/mL (≈ 3.86 µM); EC50 [18]: 4.6 µg/mL (≈ 14.8 µM)
CO/C=C(/C(=O)OC)c1ccccc1Oc1cc(Oc2ccccc2C#N)ncn1 [AZOXYSTROBIN] | – | – | – | – | 84.9 | – | –
CC(C)(C)C(=O)C(Oc1ccc(Cl)cc1)n1cncn1 (stereo unspecified) | – | – | – | – | – | – | Activity [19]: inactive
